Columns and labels:
[1] = Partition coefficient in an aqueous 1-octanol buffer system by the shake-flask method; type: physicochemical; details: 1-octanol/aqueous buffer
Summary of the method: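 LogP_app by shake-flask in aqueous buffer/1-octanol at pH 7.4 (ionic strength 0.10 M NaCl), 23±1.0 °C. Aqueous-phase compound concentration measured spectrophotometrically; values are means of duplicate determinations run in triplicate.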

[2] = molecular target: Serotonin 3 (5-HT3) receptor; assay: Binding affinity for 5-HT3 receptor of NG108-15 cells using [3H]GR-65630; type: cell-based
Summary of the method: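 Competition binding against 1 nM [3H]GR65630 (84.2 Ci/mmol; KD 0.7 nM); nonspecific binding defined with […]. Incubation 30 min at room temperature, then filtration on presoaked glass fiber filters, ice-cold buffer wash, scintillation counting. Log concentration vs percent inhibition fitted by nonlinear least squares assuming 100% maximal inhibition; Ki from IC50 via Cheng-Prusoff.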

Row | logD [1] | Ki [2] | SMILES
1 | -1.17 | – | N=C(N)NC(=N)Nc1ccccc1 [PHENYL BIGUANIDE]
2 | – | > 10 µM | Nc1ncnc(Nc2ccccc2)n1 [AMANOZINE]
3 | -1.32 | – | N=C(N)Nc1ccccc1 [PHENYLGUANIDINE]
4 | – | 0.034 µM | NC1=Nc2cc(Cl)ccc2CN1
5 | – | > 10 µM | Nc1ncnc(Nc2cccc(Cl)c2)n1
6 | -0.64 | – | NC(N)=Nc1cccc(Cl)c1
7 | – | > 10 µM | CC1N=C(N)N=C(N)N1c1cccc(Cl)c1 (stereo not given)
8 | -0.38 | – | N=C(N)NC(=N)Nc1cccc(Cl)c1
9 | – | > 10 µM | Nc1nc(Nc2cccc(Cl)c2)n[nH]1
10 | – | > 10 µM | CC1(C)N=C(N)N=C(N)N1c1cccc(Cl)c1
11 | – | 0.725 µM | Nc1nc2ccc(Cl)cc2[nH]1
12 | 1.16 | – | N=C(N)Nc1cc(Cl)c(Cl)c(Cl)c1
13 | 1.47 | – | N=C(N)NC(=N)Nc1cc(Cl)c(Cl)c(Cl)c1
14 | – | 1.46 µM | Nc1nccc(Nc2cccc(Cl)c2)n1
15 | – | > 10 µM | Nc1ncnc(Nc2ccc3ccccc3c2)n1
